The source made the active and inactive calls. The rule behind the calls is not given here.

Series [1] has as its system Trypanosoma cruzi. Nature of the series: Ratio of benznidazole IC50 to compound IC50 for Trypanosoma cruzi Tulahuen C4 amastigotes. It counts as functional.
Series [2] concerns Trypanosoma brucei rhodesiense. Nature of the series: Antitrypanosomal activity against Trypanosoma brucei rhodesiense STIB 900 trypomastigotes. It counts as functional, organism-based. In short, it runs like this:
(§1)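 96-well format screens: bloodstream-form T. b. rhodesiense trypomastigotes, T. cruzi amastigotes within infected L6 rat skeletal myoblasts, axenically grown L. donovani amastigotes, and uninfected L6 cells for cytotoxicity. IC50 (μM) obtained by linear regression from sigmoidal dose–inhibition curves.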

Another series concerns Leishmania donovani. Nature of the series: Antileishmanial activity against Leishmania donovani MHOM-ET67/L82 amastigotes. It counts as functional, organism-based. In short, it runs like this:
as §1

The nature of series [3]: Selectivity index, ratio of IC50 for rat L6 cells to IC50 for Trypanosoma cruzi Tulahuen C4 amastigotes.
Series [4] in a line: Selectivity index, ratio of IC50 for rat L6 cells to IC50 for Leishmania donovani MHOM-ET67/L82 amastigotes.
The test system of series [5] is Trypanosoma cruzi. Nature of the series: Antitrypanosomal activity against Trypanosoma cruzi Tulahuen C4 amastigotes. Type of series: functional, organism-based. In short, it runs like this:
as §1

A short description of series [6]: Selectivity index, ratio of IC50 for rat L6 cells to IC50 for Trypanosoma brucei rhodesiense STIB900 trypomastigotes.
Another series relates to L6. Nature of the series: Cytotoxicity against rat L6 cells. It counts as cell-based. In short, it runs like this: as §1
Series [7] concerns Trypanosoma brucei brucei. Nature of the series: Antitrypanosomal activity against bloodstream form of Trypanosoma brucei brucei Lister 427 clone 221a. It counts as functional, organism-based. Put shortly:
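Bloodstream-form parasites seeded at 1 × 10^3 per ml in growth medium with a range of compound concentrations; where required, TbNTR expression induced with tetracycline (1 μg/mL). Incubation 3 days at 37 °C, then Alamar blue added for a further 16 h. Cell density read and IC50 determined.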

Series [8] deals with Trypanothione reductase (Trypanosoma brucei brucei) (UniProt P39051). Nature of the series: Inhibition of Trypanosoma brucei brucei trypanothione reductase at <100 uM.
Series [9] has as its system Trypanosoma brucei brucei. Nature of the series: Activity of Trypanosoma brucei brucei recombinant Type I nitroreductase assessed as oxidised NADH level by spectrophotometric analysis. In short, it runs like this: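 His-tagged recombinant TbNTR, purified, assayed spectrophotometrically at 340 nm with nitrotriazole substrate (100 μM) and NADH (100 μM); activity expressed as nmol NADH oxidized min−1 mg−1 enzyme.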

For series [10], the system named is Trypanosoma brucei brucei. Nature of the series: Antitrypanosomal activity against bloodstream form of Trypanosoma brucei brucei Lister 427 clone 221a overexpressing tet-inducible NTR in absence of tetracycline after 3 days. To be noted: 72 h.
Series [11] concerns Trypanosoma brucei brucei. Nature of the series: Antitrypanosomal activity against bloodstream form of Trypanosoma brucei brucei Lister 427 clone 221a overexpressing tet-inducible NTR in presence of tetracycline after 3 days. As to conditions: 72 h.
Series [12] relates to Trypanosoma brucei brucei. Nature of the series: Selectivity ratio of IC50 for Trypanosoma brucei brucei Lister 427 clone 221a overexpressing tet-inducible NTR in absence of tetracycline to IC50 for Trypanosoma brucei brucei overexpressing tet-inducible NTR in presence of tetracyclin.

Chain of Trypanothione reductase (Trypanosoma brucei brucei) (P39051 whole entry, looked up): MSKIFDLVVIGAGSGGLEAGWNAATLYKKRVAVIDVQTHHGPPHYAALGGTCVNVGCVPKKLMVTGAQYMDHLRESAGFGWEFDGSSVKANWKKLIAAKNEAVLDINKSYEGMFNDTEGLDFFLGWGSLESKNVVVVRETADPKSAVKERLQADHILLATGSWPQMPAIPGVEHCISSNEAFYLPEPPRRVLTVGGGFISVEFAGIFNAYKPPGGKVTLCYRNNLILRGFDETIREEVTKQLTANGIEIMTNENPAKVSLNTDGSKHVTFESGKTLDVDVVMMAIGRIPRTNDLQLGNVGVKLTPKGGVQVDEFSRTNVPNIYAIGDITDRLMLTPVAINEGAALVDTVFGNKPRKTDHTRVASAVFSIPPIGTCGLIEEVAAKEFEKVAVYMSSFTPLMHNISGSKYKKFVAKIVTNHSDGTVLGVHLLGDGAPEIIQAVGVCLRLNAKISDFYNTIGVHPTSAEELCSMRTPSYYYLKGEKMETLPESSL

On to `O=C(Cn1cnc([N+](=O)[O-])n1)Nc1nc2cc(Cl)ccc2o1`, for which the “Ratio IC50” value in the series on Trypanosoma cruzi [1] is on record as 0.2. Moreover, the IC50 worked out at 34.4 µM in series [2], 4.68 µM in the series on Leishmania donovani, 7.88 µM in the series with Trypanosoma cruzi [5] and 26.3 µM in the series with L6. The figures for the selectivity ratio in series [3], in [4] and in series [6] were 3.3, 5.6 and under 1, respectively.
With `O=C(NCCn1cnc([N+](=O)[O-])n1)c1ccc(C(F)(F)F)cc1`, the “Ratio IC50” value was found to be 3.6 in the series with Trypanosoma cruzi [1] and 14 in series [12]. Further, the half-maximal inhibitory concentration (IC50) in series [7] amounted to 1.3 µM; in [2] it was 3.16 µM; in the series with Leishmania donovani, 33.4 µM; in series [10] it was 1.26 µM; in series [11], 0.09 µM; in the series on Trypanosoma cruzi [5], 0.438 µM. Further, the IC50 in the series with L6 is over 274 µM. Also, the selectivity ratio in series [3] is over 625. Besides, the inhibition entry in series [8] is “inactive”. Further, the result in series [9] was Active.
As for `O=[N+]([O-])c1ncn(CCCNS(=O)(=O)c2ccc(Cl)s2)n1`, the “Ratio IC50” value with Trypanosoma cruzi [1] is given as 3.6; in series [12], 19. Further, the IC50 in series [7] came out at 2.3 µM; in series [2], 1.99 µM; in the series with Leishmania donovani it was 33 µM; in series [10], 4.34 µM; in series [11], 0.23 µM; with Trypanosoma cruzi [5], 0.438 µM. In the series with L6, this compound yielded an IC50 of 244 µM. The selectivity ratio in series [3] was determined as 556; in series [4] it was 7.4; in [6], 122.
For the compound `O=[N+]([O-])c1ncn(CCCNS(=O)(=O)c2ccc(C(F)(F)F)cc2)n1`, the “Ratio IC50” value with Trypanosoma cruzi [1] was 4.4; in series [12], 31. Further, the half-inhibitory concentration (IC50) came out at 3.4 µM in series [7]; 0.504 µM in [2]; 13.1 µM with Leishmania donovani; 7.83 µM in series [10]; 0.25 µM in series [11]; 0.359 µM in the series with Trypanosoma cruzi [5]. Also, the IC50 with L6 was determined as 235 µM. Also, the selectivity ratio was determined as 656 in [3] and 467 in series [6]. Besides, in series [8], the inhibition result is “inactive”. The outcome in [9] was Active.
`Cc1ccc2nc(NC(=O)Cn3cnc([N+](=O)[O-])n3)sc2c1`: in the series on Trypanosoma cruzi [1], the “Ratio IC50” value was determined as 0.9. Besides, the concentration for half-maximal inhibition (IC50) came to 11.5 µM in series [2], 5.91 µM in the series with Leishmania donovani, 1.8 µM in the series on Trypanosoma cruzi [5] and 170 µM in the series on L6. Moreover, the selectivity ratio stood at 94.4 in [3], 28.7 in [4] and 14.8 in series [6].
In the case of `O=[N+]([O-])c1ncn(CCCCNS(=O)(=O)c2ccc(OC(F)(F)F)cc2)n1`, the “Ratio IC50” value with Trypanosoma cruzi [1] came to 7.7. The concentration for half-maximal inhibition (IC50) is 0.477 µM in series [2], 7.8 µM in the series on Leishmania donovani, 0.203 µM in the series with Trypanosoma cruzi [5] and 112 µM in the series on L6. The selectivity ratio was found to be 552 in series [3], 14.4 in [4] and 235 in series [6].
Take `O=C(Cn1cnc([N+](=O)[O-])n1)Nc1nc2ccc(Cl)cc2s1`: in the series with Trypanosoma cruzi [1], the “Ratio IC50” value amounted to 0.2. In addition, the IC50 is 48.5 µM in [2], 5.82 µM in the series with Leishmania donovani, 6.59 µM in the series on Trypanosoma cruzi [5] and 163 µM with L6. Moreover, the selectivity ratio worked out at 24.8 in series [3], 28 in series [4] and 3.4 in series [6].

Broadly, the IC50 is the concentration needed to halve the response being measured.
